# Experimental data as given in ChEMBL document CHEMBL4689842, “EUbOPEN Chemogenomics Library wave 1” (2021).
# Test system: U2OS
# Experiment: Multiplex assay against U2OS
# Type: toxicity, cell-based
# Settings: human
# Summary of the method: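 At seeding, live cells were stained with Hoechst33342, BioTracker Green Microtubule Cytoskeleton Dye, MitoTracker Red and Annexin V Alexa Fluor 680. After compound addition they were imaged on a CQ1 microscope at 37°C and 5% CO2, and CellPathfinder machine-learning gating sorted them into Hoechst high-intensity objects or normal cells, with normal cells further split into healthy, pyknosed or fragmented nuclei and pyknosed cells into mitotic or apoptotic. Tubulin, mitochondrial-mass and membrane-permeability phenotypes are given as per cents of cells with healthy nuclei.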
# [1] = 12 h, 1 µM, compound concentration 1 uM, replicate 1
# [2] = 12 h, 1 µM, compound concentration 1 uM, replicate 2
# [3] = 12 h, 10 µM, compound concentration 10 uM, replicate 1
# [4] = 12 h, 10 µM, compound concentration 10 uM, replicate 2
# [5] = 24 h, 1 µM, compound concentration 1 uM, replicate 1
# [6] = 24 h, 1 µM, compound concentration 1 uM, replicate 2
# [7] = 24 h, 10 µM, compound concentration 10 uM, replicate 1
# [8] = 24 h, 10 µM, compound concentration 10 uM, replicate 2
# [9] = 48 h, 1 µM, compound concentration 1 uM, replicate 1
# [10] = 48 h, 1 µM, compound concentration 1 uM, replicate 2
# [11] = 48 h, 10 µM, compound concentration 10 uM, replicate 1
# [12] = 48 h, 10 µM, compound concentration 10 uM, replicate 2
smiles,measurement,setting,value
Cc1nc(Cc2cccc(C(F)(F)F)c2)sc1-c1ccc(C(N)=O)nc1 [TP-024n],Population Apoptotic (%),[1],58%
same,Population Fragmented Nuclei (%),[1],8%
same,Population Healthy Nuclei (%),[1],85%
same,Population Hoechst High Intensity Objects (%),[1],5%
same,Population Membrane Permeable-Phenotype (%),[1],5%
same,Population Mitochondria Different-Phenotype (%),[1],10%
same,Population Mitotic Cells (%),[1],41%
same,Population Normal (%),[1],94%
same,Population Pyknosed Nuclei (%),[1],6%
same,Population Tubulin-Different-Phenotype (%),[1],9%
same,Total Cell Count,[1],159
same,Population Apoptotic (%),[2],50%
same,Population Fragmented Nuclei (%),[2],0%
same,Population Healthy Nuclei (%),[2],94%
same,Population Hoechst High Intensity Objects (%),[2],11%
same,Population Membrane Permeable-Phenotype (%),[2],2%
same,Population Mitochondria Different-Phenotype (%),[2],18%
same,Population Mitotic Cells (%),[2],50%
same,Population Normal (%),[2],88%
same,Population Pyknosed Nuclei (%),[2],5%
same,Population Tubulin-Different-Phenotype (%),[2],16%
same,Total Cell Count,[2],130
same,Population Apoptotic (%),[3],45%
same,Population Healthy Nuclei (%),[3],68%
same,Population Hoechst High Intensity Objects (%),[3],6%
same,Population Membrane Permeable-Phenotype (%),[3],3%
same,Population Mitochondria Different-Phenotype (%),[3],27%
same,Population Mitotic Cells (%),[3],54%
same,Population Normal (%),[3],93%
same,Population Pyknosed Nuclei (%),[3],13%
same,Population Tubulin-Different-Phenotype (%),[3],22%
same,Total Cell Count,[3],186
same,Population Apoptotic (%),[4],66%
same,Population Fragmented Nuclei (%),[4],17%
same,Population Healthy Nuclei (%),[4],67%
same,Population Hoechst High Intensity Objects (%),[4],4%
same,Population Membrane Permeable-Phenotype (%),[4],9%
same,Population Mitochondria Different-Phenotype (%),[4],21%
same,Population Mitotic Cells (%),[4],33%
same,Population Normal (%),[4],95%
same,Population Pyknosed Nuclei (%),[4],14%
same,Population Tubulin-Different-Phenotype (%),[4],11%
same,Total Cell Count,[4],44
same,Population Apoptotic (%),[5],46%
same,Population Fragmented Nuclei (%),[5],6%
same,Population Healthy Nuclei (%),[5],86%
same,Population Hoechst High Intensity Objects (%),[5],4%
same,Population Membrane Permeable-Phenotype (%),[5],3%
same,Population Mitochondria Different-Phenotype (%),[5],8%
same,Population Mitotic Cells (%),[5],53%
same,Population Normal (%),[5],95%
same,Population Pyknosed Nuclei (%),[5],6%
same,Population Tubulin-Different-Phenotype (%),[5],8%
same,Total Cell Count,[5],164
same,Population Apoptotic (%),[6],50%
same,Population Fragmented Nuclei (%),[6],5%
same,Population Healthy Nuclei (%),[6],91%
same,Population Hoechst High Intensity Objects (%),[6],5%
same,Population Membrane Permeable-Phenotype (%),[6],1%
same,Population Mitochondria Different-Phenotype (%),[6],7%
same,Population Mitotic Cells (%),[6],50%
same,Population Pyknosed Nuclei (%),[6],3%
same,Population Tubulin-Different-Phenotype (%),[6],15%
same,Total Cell Count,[6],126
same,Population Apoptotic (%),[7],42%
same,Population Fragmented Nuclei (%),[7],19%
same,Population Membrane Permeable-Phenotype (%),[7],8%
same,Population Mitochondria Different-Phenotype (%),[7],23%
same,Population Mitotic Cells (%),[7],57%
same,Population Pyknosed Nuclei (%),[7],21%
same,Population Tubulin-Different-Phenotype (%),[7],16%
same,Total Cell Count,[7],241
same,Population Apoptotic (%),[8],44%
same,Population Fragmented Nuclei (%),[8],14%
same,Population Healthy Nuclei (%),[8],58%
same,Population Hoechst High Intensity Objects (%),[8],2%
same,Population Membrane Permeable-Phenotype (%),[8],25%
same,Population Mitochondria Different-Phenotype (%),[8],32%
same,Population Mitotic Cells (%),[8],55%
same,Population Normal (%),[8],97%
same,Population Pyknosed Nuclei (%),[8],26%
same,Population Tubulin-Different-Phenotype (%),[8],22%
same,Total Cell Count,[8],60
same,Population Apoptotic (%),[9],32%
same,Population Healthy Nuclei (%),[9],88%
same,Population Hoechst High Intensity Objects (%),[9],3%
same,Population Membrane Permeable-Phenotype (%),[9],2%
same,Population Mitochondria Different-Phenotype (%),[9],8%
same,Population Mitotic Cells (%),[9],68%
same,Population Normal (%),[9],96%
same,Population Pyknosed Nuclei (%),[9],6%
same,Population Tubulin-Different-Phenotype (%),[9],7%
same,Total Cell Count,[9],160
same,Population Apoptotic (%),[10],33%
same,Population Fragmented Nuclei (%),[10],4%
same,Population Healthy Nuclei (%),[10],92%
same,Population Hoechst High Intensity Objects (%),[10],4%
same,Population Membrane Permeable-Phenotype (%),[10],3%
same,Population Mitochondria Different-Phenotype (%),[10],10%
same,Population Mitotic Cells (%),[10],66%
same,Population Normal (%),[10],95%
same,Population Pyknosed Nuclei (%),[10],3%
same,Population Tubulin-Different-Phenotype (%),[10],14%
same,Total Cell Count,[10],122
same,Population Apoptotic (%),[11],55%
same,Population Fragmented Nuclei (%),[11],20%
same,Population Healthy Nuclei (%),[11],56%
same,Population Hoechst High Intensity Objects (%),[11],5%
same,Population Membrane Permeable-Phenotype (%),[11],10%
same,Population Mitochondria Different-Phenotype (%),[11],19%
same,Population Mitotic Cells (%),[11],44%
same,Population Normal (%),[11],94%
same,Population Pyknosed Nuclei (%),[11],22%
same,Population Tubulin-Different-Phenotype (%),[11],13%
same,Total Cell Count,[11],386
same,Population Apoptotic (%),[12],72%
same,Population Fragmented Nuclei (%),[12],17%
same,Population Healthy Nuclei (%),[12],69%
same,Population Hoechst High Intensity Objects (%),[12],6%
same,Population Membrane Permeable-Phenotype (%),[12],32%
same,Population Mitochondria Different-Phenotype (%),[12],32%
same,Population Mitotic Cells (%),[12],27%
same,Population Normal (%),[12],93%
same,Population Pyknosed Nuclei (%),[12],13%
same,Population Tubulin-Different-Phenotype (%),[12],35%
same,Total Cell Count,[12],93
